# In PMC4298701 (Diabetes, 2007):
# What was measured:
# [1] = tested on: ob/ob mice; assay: Ceramide and glucosylceramide in liver and muscle of ob/ob mice; assay type: in vivo
# [2] = target: sucrase (Rattus norvegicus, UniProt P23739); assay: Sucrase, homogenates of freshly isolated rat intestine; assay type: biochemical; settings: read-out: IC50 sucrase; rat intestine homogenate
# [3] = tested on: ob/ob mice; assay: Glucose homeostasis, A1C and liver lipids/glycogen in ob/ob mice; assay type: in vivo
# How it was run: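 ob/ob mice (C57Bl/6J background) were fed diet containing test compound at 25 mg·kg−1·day−1, with wild-type mice as reference; A1C was measured after 9 weeks. For oral glucose tolerance, animals were fasted >6 h and gavaged with glucose (1 or 2 g/kg). […] Means ± SE; two-tailed Student's t test.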
# [4] = target: T1, sphingomyelinase (Homo sapiens, UniProt P17405); assay: Sphingomyelinase inhibition; assay type: biochemical; settings: at a concentration <1 μmol/l
# T1 sequence (P17405 47-631): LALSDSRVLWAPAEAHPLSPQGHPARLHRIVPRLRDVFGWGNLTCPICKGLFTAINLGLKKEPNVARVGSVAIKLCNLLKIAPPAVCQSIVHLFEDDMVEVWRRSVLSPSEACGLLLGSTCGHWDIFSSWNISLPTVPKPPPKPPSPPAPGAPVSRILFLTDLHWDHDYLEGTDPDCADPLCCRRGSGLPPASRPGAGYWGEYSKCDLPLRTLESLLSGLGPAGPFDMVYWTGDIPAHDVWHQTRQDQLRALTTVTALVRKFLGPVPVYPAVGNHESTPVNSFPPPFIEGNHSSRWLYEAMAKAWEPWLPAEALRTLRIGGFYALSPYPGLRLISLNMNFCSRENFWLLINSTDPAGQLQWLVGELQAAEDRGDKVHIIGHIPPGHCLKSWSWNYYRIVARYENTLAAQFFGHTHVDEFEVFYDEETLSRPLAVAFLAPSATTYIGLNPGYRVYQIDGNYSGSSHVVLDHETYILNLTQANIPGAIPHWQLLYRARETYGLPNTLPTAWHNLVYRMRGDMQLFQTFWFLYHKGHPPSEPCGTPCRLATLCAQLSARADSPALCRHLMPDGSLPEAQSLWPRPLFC
# [5] = tested on: glycogen synthase; assay: Glycogen synthase inhibition; assay type: biochemical; settings: at a concentration <1 μmol/l; data not shown
# [6] = Plasma levels of AMP-DNM in rats; assay type: in vivo
# How it was run: (§1)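 Plasma test compound was measured by HPLC followed by mass spectrometry, with blood taken by tail vein, retro-orbital or cardiac puncture. Half-life was determined in mice and rats. For plasma concentration, six-week-old C57Bl/6J mice (n = 4) were dosed at 25 mg·kg−1·day−1 for 14 days and sampled during treatment; mean ± SE.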
# [7] = tested on: C57Bl/6J mice fed a high-fat diet; assay: Glucose homeostasis in high-fat diet-induced glucose-intolerant C57Bl/6J mice; assay type: in vivo; settings: high-fat diet C57Bl/6J mice, 2 weeks, ± SD
# How it was run: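 C57Bl/6J mice were made glucose-intolerant by 4 weeks on a high-fat diet (16.4% protein, 25.5% carbohydrate, 58.0% fat). They then received test compound by daily oral gavage at 0, 5 or 25 mg·kg−1·day−1 for 2 weeks, n = 8 per group. Fasted blood glucose was measured; means ± SD.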
# [8] = tested on: maltase; assay: Maltase, homogenates of freshly isolated rat intestine; assay type: biochemical; settings: read-out: IC50 maltase; rat intestine homogenate
# [9] = tested on: ZDF rats; assay: A1C in ZDF rats; assay type: in vivo
# [10] = Plasma levels of AMP-DNM in mice; assay type: in vivo
# How it was run: as §1
# [11] = tested on: 3T3-L1 adipocytes; assay: Cell surface expression of GM3; assay type: cell-based; settings: 10 μmol/l AMP-DNM, TNF-α 0.6 nmol/l, 24 h
# How it was run: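 Fully differentiated 3T3-L1 adipocytes were serum-deprived in DMEM plus 1% BSA and treated for 24 h with vehicle, test compound (10 μmol/l) and/or TNF-α (0.6 nmol/l). Basal cells (no insulin) were stained with monoclonal anti-GM3 and FITC- or Alexa 488-conjugated secondary antibody, then read by flow cytometry as % viable cells GM3-positive. Means ± SE of four independent experiments.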
# [12] = target: acid α-glucosidase (Homo sapiens, UniProt P10253); assay: Acid α-glucosidase inhibition; assay type: biochemical; settings: at a concentration <1 μmol/l
# [13] = tested on: ZDF rats; assay: Ceramide and glycosphingolipid levels in liver of ZDF rats; assay type: in vivo; settings: mean ± SD
# [14] = Plasma levels, accumulation and metabolism after administration to rodents; assay type: in vivo
# [15] = tested on: 3T3-L1 adipocytes; assay: Insulin signaling in TNF-α-treated 3T3-L1 adipocytes; assay type: cell-based; settings: 10 μmol/l AMP-DNM, TNF-α 0.6 nmol/l, 24 h
# [16] = tested on: 3T3-L1 adipocytes; assay: Sphingolipid content of 3T3-L1 adipocytes; assay type: cell-based; settings: TNF-α 0.6 nmol/l + AMP-DNM 10 μmol/l, 24 h, mean ± SE
# [17] = tested on: endoplasmic reticulum–trimming α-glucosidases; assay: ER-trimming α-glucosidases inhibition; assay type: biochemical; settings: at a concentration <1 μmol/l
# [18] = tested on: C57Bl/6J mice; assay: Ceramide and glycosphingolipids in liver and muscle of normal C57Bl/6J mice; assay type: in vivo
# [19] = target: debranching enzyme (α-1, 6-glucosidase) (Homo sapiens, UniProt P35573); assay: Debranching enzyme, erythrocyte preparation; assay type: biochemical; settings: at a concentration <1 μmol/l; data not shown
# [20] = In vitro incubation with microsomes; assay type: in vitro ADME; settings: 4 h; not shown
# [21] = tested on: rodents; assay: Tolerability in rodents; assay type: in vivo; settings: up to 100 mg · kg−1 · day−1 for 2 months
# [22] = tested on: ob/ob mice; assay: Hyperinsulinemic-euglycemic clamp in ob/ob mice; assay type: in vivo; settings: 25 mg · kg body wt−1 · day−1, clamp
# [23] = 25 mg AMP-DNM/kg, 2 weeks, mean ± SD
# [24] = ob/ob mice, 25 mg · kg body wt−1 · day−1
# [25] = oral administration of 25 mg/kg body wt
# [26] = with insulin (100 nmol/l, 5 min)
# [27] = C57Bl/6J mice, 25 mg · kg−1 · day−1, 14 days
# [28] = normal C57Bl/6J mice, 25 mg AMP-DNM/kg, 2 weeks, mean ± SD
# sucrase, sequence (P23739 1014-1841 limits assumed): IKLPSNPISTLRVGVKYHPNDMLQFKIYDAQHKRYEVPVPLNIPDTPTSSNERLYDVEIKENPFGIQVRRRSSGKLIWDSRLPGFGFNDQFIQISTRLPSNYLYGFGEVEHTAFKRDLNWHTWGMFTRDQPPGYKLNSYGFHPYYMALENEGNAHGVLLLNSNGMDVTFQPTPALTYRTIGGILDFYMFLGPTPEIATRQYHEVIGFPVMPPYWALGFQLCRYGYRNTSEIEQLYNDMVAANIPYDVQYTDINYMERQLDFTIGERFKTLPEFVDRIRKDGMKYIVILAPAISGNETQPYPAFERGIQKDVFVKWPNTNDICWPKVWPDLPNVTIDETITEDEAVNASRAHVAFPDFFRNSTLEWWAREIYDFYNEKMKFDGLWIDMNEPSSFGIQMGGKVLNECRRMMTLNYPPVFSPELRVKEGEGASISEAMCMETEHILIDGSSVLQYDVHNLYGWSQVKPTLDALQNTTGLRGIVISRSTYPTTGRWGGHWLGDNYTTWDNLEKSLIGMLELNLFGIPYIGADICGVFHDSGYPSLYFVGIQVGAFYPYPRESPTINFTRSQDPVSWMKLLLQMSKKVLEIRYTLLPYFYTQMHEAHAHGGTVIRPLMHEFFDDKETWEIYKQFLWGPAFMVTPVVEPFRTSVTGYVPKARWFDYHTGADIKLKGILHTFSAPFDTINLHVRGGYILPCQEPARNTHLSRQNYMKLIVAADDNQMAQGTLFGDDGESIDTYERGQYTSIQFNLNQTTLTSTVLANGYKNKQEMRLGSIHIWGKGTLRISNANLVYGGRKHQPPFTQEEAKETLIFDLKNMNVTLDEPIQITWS
# sucrase, sequence (P23739 1-1013 partner limits assumed): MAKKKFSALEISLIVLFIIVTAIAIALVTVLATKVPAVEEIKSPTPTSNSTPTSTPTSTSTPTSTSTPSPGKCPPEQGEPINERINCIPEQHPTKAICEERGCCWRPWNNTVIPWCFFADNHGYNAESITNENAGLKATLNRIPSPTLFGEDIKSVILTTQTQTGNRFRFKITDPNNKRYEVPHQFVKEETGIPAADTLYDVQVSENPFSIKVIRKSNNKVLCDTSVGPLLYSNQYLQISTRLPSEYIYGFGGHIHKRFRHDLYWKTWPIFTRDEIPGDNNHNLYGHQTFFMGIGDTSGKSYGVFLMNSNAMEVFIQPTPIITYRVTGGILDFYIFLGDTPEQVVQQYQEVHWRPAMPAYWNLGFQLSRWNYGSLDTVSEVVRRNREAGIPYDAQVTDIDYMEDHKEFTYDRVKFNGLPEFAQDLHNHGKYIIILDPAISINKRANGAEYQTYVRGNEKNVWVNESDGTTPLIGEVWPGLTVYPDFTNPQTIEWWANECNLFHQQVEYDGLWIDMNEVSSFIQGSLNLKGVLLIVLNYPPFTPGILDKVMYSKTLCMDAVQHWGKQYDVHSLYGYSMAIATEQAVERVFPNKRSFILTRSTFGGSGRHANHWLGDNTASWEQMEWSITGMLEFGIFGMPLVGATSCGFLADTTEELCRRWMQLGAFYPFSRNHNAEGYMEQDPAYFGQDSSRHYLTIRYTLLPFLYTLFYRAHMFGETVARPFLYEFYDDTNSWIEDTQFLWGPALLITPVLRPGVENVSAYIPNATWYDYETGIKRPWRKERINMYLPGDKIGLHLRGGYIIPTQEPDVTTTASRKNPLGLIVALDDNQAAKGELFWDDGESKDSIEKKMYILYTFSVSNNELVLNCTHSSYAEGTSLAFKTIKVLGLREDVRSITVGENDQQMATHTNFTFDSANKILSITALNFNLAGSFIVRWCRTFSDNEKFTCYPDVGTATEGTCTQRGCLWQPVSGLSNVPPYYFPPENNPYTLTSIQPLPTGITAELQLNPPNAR
# debranching enzyme (α-1, 6-glucosidase), sequence (P35573 whole entry): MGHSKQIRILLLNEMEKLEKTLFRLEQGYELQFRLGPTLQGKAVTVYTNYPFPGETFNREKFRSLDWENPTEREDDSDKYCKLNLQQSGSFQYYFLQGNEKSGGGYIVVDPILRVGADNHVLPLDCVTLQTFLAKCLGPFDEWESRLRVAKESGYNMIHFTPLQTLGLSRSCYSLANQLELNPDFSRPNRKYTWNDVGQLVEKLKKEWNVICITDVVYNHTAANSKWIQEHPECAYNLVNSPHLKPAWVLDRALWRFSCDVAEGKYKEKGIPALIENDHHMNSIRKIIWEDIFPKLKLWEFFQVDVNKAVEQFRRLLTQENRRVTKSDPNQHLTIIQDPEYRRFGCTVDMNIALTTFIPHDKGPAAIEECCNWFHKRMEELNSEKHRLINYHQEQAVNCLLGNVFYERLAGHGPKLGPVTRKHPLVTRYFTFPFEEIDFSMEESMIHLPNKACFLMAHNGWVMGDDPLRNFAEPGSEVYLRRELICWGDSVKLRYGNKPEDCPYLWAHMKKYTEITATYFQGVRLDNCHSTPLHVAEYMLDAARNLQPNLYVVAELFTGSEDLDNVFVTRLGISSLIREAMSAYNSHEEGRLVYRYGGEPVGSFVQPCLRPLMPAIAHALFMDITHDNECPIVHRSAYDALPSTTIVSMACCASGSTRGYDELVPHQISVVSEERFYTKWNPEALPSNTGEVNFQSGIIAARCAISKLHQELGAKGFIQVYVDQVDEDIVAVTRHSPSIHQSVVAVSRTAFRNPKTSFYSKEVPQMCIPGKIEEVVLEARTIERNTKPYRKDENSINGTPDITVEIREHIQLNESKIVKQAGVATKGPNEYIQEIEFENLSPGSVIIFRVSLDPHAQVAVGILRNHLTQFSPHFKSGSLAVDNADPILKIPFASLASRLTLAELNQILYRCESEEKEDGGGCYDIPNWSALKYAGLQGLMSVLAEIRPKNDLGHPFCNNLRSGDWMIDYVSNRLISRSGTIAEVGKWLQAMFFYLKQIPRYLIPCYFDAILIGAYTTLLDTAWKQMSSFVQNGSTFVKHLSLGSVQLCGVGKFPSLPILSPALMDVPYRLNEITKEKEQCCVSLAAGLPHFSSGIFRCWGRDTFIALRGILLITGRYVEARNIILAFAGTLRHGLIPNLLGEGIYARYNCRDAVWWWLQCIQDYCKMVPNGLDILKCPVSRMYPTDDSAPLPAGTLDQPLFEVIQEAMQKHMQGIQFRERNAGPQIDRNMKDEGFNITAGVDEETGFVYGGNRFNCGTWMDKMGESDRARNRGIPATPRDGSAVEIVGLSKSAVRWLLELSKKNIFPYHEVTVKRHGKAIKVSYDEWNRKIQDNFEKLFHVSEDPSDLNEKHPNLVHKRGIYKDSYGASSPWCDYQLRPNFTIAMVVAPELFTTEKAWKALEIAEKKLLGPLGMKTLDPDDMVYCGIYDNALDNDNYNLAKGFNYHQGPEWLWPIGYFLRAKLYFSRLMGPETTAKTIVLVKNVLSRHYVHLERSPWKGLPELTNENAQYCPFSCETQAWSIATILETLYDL
smiles,measurement,setting,value
"OC[C@@H]1[C@@H](O)[C@H](O)[C@@H](O)CN1CCCCCOCC12CC3CC(CC(C3)C1)C2 [AMP-DNM, N-(5′-adamantane-1′-yl-methoxy)-pentyl-1-deoxynojirimycin]","Cer, liver",[1]; [23],95.9 ± 11.6 nmol/mg protein
same,"Cer, muscle",[1]; [23],1.29 ± 0.24 nmol/mg protein
same,"GlcCer, liver",[1]; [23],2.24 ± 0.14 nmol/mg protein
same,"GlcCer, muscle",[1]; [23],1.41 ± 0.16 nmol/mg protein
same,decrease of glucosylceramide content of muscle,"[1]; 25 mg · kg−1 · day−1, two weeks",45 ± 23%
same,IC50,[2],4.5 µM
same,triglyceride concentration in liver,[3]; AMP-DNM-fed ob/ob mice,80 ± 11 nmol/mg liver
same,blood glucose concentrations,[3]; [24],pronounced reduction
same,effect on body weight or food intake,[3]; [24],no significant effect
same,A1C concentration,"[3]; ob/ob mice, 25 mg · kg body wt−1 · day−1 for 9 weeks",4.82 ± 0.85%
same,"AUC of blood glucose concentrations, oral glucose tolerance test","[3]; ob/ob mice, 25 mg/kg for 8 days, glucose 1 g/kg body wt, ± SD",13.21 ± 1.43 arbitrary units per minute
same,inhibition of sphingomyelinase activity,[4],no significant inhibition
same,effect on glycogen synthase,[5],unaffected
same,plasma half-life,[6],~4.2 h
same,fasting blood glucose,[7]; 5 mg · kg−1 · day−1 oral gavage,9.46 ± 0.26 mmol/L
same,fasting blood glucose,[7]; 25 mg · kg−1 · day−1 oral gavage,7.74 ± 0.40 mmol/L
same,IC50,[8],18 µM
same,A1C,"[9]; 25 mg · kg−1 · day−1, 9 weeks",6.31 ± 0.68%
same,A1C,"[9]; 60 mg · kg body wt−1 · day−1, 10 weeks, separate experiment",5.4 ± 0.4%
same,plasma concentration of AMP-DNM,"[10]; C57Bl/6J mice, 25 mg · kg body wt−1 · day−1 for 14 days, mean ± SE",108 ± 6 nM
same,plasma half-life,[10]; mice,~ 3.1 h
same,TNF-α-increased cell surface levels of GM3 gangliosides,[11],blocked
same,inhibition of acid α-glucosidase activity,[12],no significant inhibition
same,Liver Ceramide,"[13]; 5 mg · kg−1 · day−1, 10 weeks",416 ± 24 nmol/g wet wt
same,Liver GDA1,"[13]; 5 mg · kg−1 · day−1, 10 weeks",15.5 ± 1.7 nmol/g wet wt
same,Liver GM1,"[13]; 5 mg · kg−1 · day−1, 10 weeks",11.4 ± 2.2 nmol/g wet wt
same,Liver GM2,"[13]; 5 mg · kg−1 · day−1, 10 weeks",5.9 ± 0.9 nmol/g wet wt
same,Liver GM3,"[13]; 5 mg · kg−1 · day−1, 10 weeks",21.3 ± 2.9 nmol/g wet wt
same,Liver Glucosylceramide,"[13]; 5 mg · kg−1 · day−1, 10 weeks",53.4 ± 5.7 nmol/g wet wt
same,Liver Ceramide,"[13]; 25 mg · kg−1 · day−1, 10 weeks",451 ± 37 nmol/g wet wt
same,Liver GDA1,"[13]; 25 mg · kg−1 · day−1, 10 weeks",7.9 ± 0.9 nmol/g wet wt
same,Liver GM1,"[13]; 25 mg · kg−1 · day−1, 10 weeks",5.6 ± 1.1 nmol/g wet wt
same,Liver GM2,"[13]; 25 mg · kg−1 · day−1, 10 weeks",4.8 ± 0.8 nmol/g wet wt
same,Liver GM3,"[13]; 25 mg · kg−1 · day−1, 10 weeks",17.3 ± 2.7 nmol/g wet wt
same,Liver Glucosylceramide,"[13]; 25 mg · kg−1 · day−1, 10 weeks",47.4 ± 5.2 nmol/g wet wt
same,accumulation with daily exposure,[14]; daily exposure over 28 days,does not accumulate
same,in vivo metabolism (mass spectrometric analysis of urine and plasma),[14]; in vivo,No significant in vivo metabolism
same,maximal plasma concentration,[14]; [25],5 µmol/L
same,time of maximal plasma concentration,[14]; [25],30 min
same,"TNF-α-impaired insulin receptor autophosphorylation, IRS-1 tyrosine phosphorylation and Ser-473 phosphorylation of Akt",[15],significantly ameliorated
same,Ceramide,[16]; [26],"1,241 ± 99 pmol/well"
same,GM3,[16]; [26],"1,988 ± 169 pmol/well"
same,Ceramide,[16]; without insulin,"1,241 ± 88 pmol/well"
same,GM2,[16]; without insulin,267 ± 18 pmol/well
same,GM3,[16]; without insulin,"2,205 ± 138 pmol/well"
same,inhibition of endoplasmic reticulum–trimming α-glucosidases,[17],no significant inhibition
same,reduction of ganglioside GM3 in liver,[18]; [27],28 ± 6%
same,reduction of liver glucosylceramide,[18]; [27],41 ± 5%
same,"Cer, liver",[18]; [28],10.31 ± 0.96 nmol/mg protein
same,"Cer, muscle",[18]; [28],1.47 ± 0.22 nmol/mg protein
same,"GlcCer, liver",[18]; [28],1.24 ± 0.09 nmol/mg protein
same,"GlcCer, muscle",[18]; [28],0.89 ± 0.22 nmol/mg protein
same,effect on cytosolic debranching enzyme,[19],unaffected
same,recovered after in vitro incubation with microsomes,[20],More than 90%
same,overt toxicity,[21],did not result in any overt toxicity
same,decrease in hepatic glucose production (Ra),[22],~ 26%
same,increase in glucose disposal (Rd),[22],~ 29%
same,whole-body insulin sensitivity,[22],marked improvement
